Results: ChEMBL document CHEMBL1126698, “Synthesis and amnesia-reversal activity of a series of 7- and 5-membered 3-acylamino lactams” (1993)

Experiments:
Type in all cases: functional
Mus musculus [1] = assay: Amnesia-reversal activity in ECS-induced amnesia model of mice at 1 mg/kg i.p.; conditions: route intraperitoneal
How it was run: (§1)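 Male CD1 mice (24–28 g), step-through passive avoidance. Amnesia induced by ECS through auricular electrodes (20 mA, 0.6 ms pulses, 0.5 s, 50 Hz) immediately after the acquisition trial. Compound given ip 30 min before acquisition, at doses equimolar to 1 or 10 mg/kg Piracetam. Retention latency capped at 300 s. AA = CI(treated)/CI(sham) × 100, with CI derived from Mann-Whitney U versus amnesic controls.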

Mus musculus [2] = assay: Amnesia-reversal activity in ECS-induced amnesia model of mice at 10 mg/kg i.p.; conditions: route intraperitoneal; how it was run: as §1
Mus musculus [3] = assay: Amnesia-reversal activity in scopolamine-induced amnesia model of mice at 1 mg/kg i.p.; conditions: route intraperitoneal
How it was run: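 Step-through passive avoidance in male CD1 mice (24–28 g). Scopolamine hydrobromide 1.5 mg/kg sc given 15 min before the acquisition trial. Test substance given ip 30 min before acquisition at a dose equimolar to 1 mg/kg Piracetam. Retention latency end point 300 s. AA is the treated-to-sham ratio of confrontation indices (×100), each index computed from Mann-Whitney U against the scopolamine-only group.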

Mus musculus [4] = assay: Amnesia-reversal activity evaluated in ECS-induced amnesia model of mice at a dose of 1 mg/kg
How it was run: (§2)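 Male CD1 mice (24–28 g), step-through passive avoidance, retention end point 300 s. ECS via auricular electrodes (20 mA, 0.6 ms pulses, 0.5 s, 50 Hz) immediately after the acquisition trial. Compounds given ip 30 min before acquisition at doses equimolar to 1, 10 (and 100 for references) mg/kg Piracetam. Retention latency vs control by Mann-Whitney U. AA = CI treated/CI sham ×100.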

Mus musculus [5] = assay: Amnesia-reversal activity evaluated in ECS-induced amnesia model of mice at a dose of 10 mg/kg; how it was run: as §2
Mus musculus [6] = assay: Amnesia-reversal activity evaluated in scopolamine-induced amnesia model of mice at a dose of 1 mg/kg
How it was run: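 Male CD1 mice (24–28 g), step-through passive avoidance, retention end point 300 s. Scopolamine hydrobromide 1.5 mg/kg sc 15 min before acquisition. Compounds given ip 30 min before acquisition at a dose equimolar to 1 mg/kg Piracetam. Retention latency vs control by Mann-Whitney U. AA = CI treated/CI sham ×100.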

Mus musculus [7] = assay: Amnesia-reversal activity (AA) evaluated in ECS-induced amnesia model of mice at a dose of 100 mg/kg; how it was run: as §2

`O=C(CN1CCCC1=O)NC1CCCCNC1=O` (stereo not drawn) gave an AA (Mus musculus [1]) of 10, an AA (Mus musculus [2]) of 0 and an AA (Mus musculus [3]) of 21.

Compound `COC(=O)CN1CCCC[C@H](NC(=O)CCCc2ccccc2)C1=O` has an AA (Mus musculus [4]) of 0, an AA (Mus musculus [5]) of 0 and an AA (Mus musculus [6]) of 0.

`O=C(CCCc1ccccc1)N[C@H]1CCCCN(CCO)C1=O` gave an AA (Mus musculus [1]) of 7, an AA (Mus musculus [2]) of 20 and an AA (Mus musculus [3]) of 12.

Work on `NC(=O)CN1CCCC[C@H](NC=O)C1=O` yielded an AA (Mus musculus [1]) of 55, an AA (Mus musculus [2]) of 9 and an AA (Mus musculus [3]) of 0.

`O=CCN1CCCC[C@H](NC(=O)CCCc2ccccc2)C1=O` showed an AA (Mus musculus [4]) of 0, an AA (Mus musculus [5]) of 25 and an AA (Mus musculus [6]) of 26.

Compound `O=C(N[C@@H]1CCCCNC1=O)c1cccc(C(F)(F)F)c1` has an AA (Mus musculus [1]) of 21, an AA (Mus musculus [2]) of 0 and an AA (Mus musculus [3]) of 15.

In the case of `N[C@H]1CCNC1=O`, the AA (Mus musculus [4]) is reported as 24, the AA (Mus musculus [5]) is reported as 0 and the AA (Mus musculus [6]) is reported as 0.

Work on `N[C@H]1CCCCNC1=O` yielded an AA (Mus musculus [4]) of 37, an AA (Mus musculus [5]) of 26 and an AA (Mus musculus [6]) of 47.

`O=C(NC1CCCCNC1=O)c1cccc(C(F)(F)F)c1` (stereo not drawn) gave an AA (Mus musculus [1]) of 18, an AA (Mus musculus [2]) of 17 and an AA (Mus musculus [3]) of 65.

`COc1ccc(C(=O)NC2CCCCNC2=O)cc1` (stereo not drawn) showed an AA (Mus musculus [1]) of 37, an AA (Mus musculus [2]) of 37 and an AA (Mus musculus [3]) of 0.

Compound `O=C(CCCc1ccccc1)NC1CCCCNC1=O` (stereo not drawn) has an AA (Mus musculus [1]) of 0, an AA (Mus musculus [2]) of 0 and an AA (Mus musculus [3]) of 5.

Work on `O=C1NCCCCC1NC(=O)[C@@H]1CCCN1C(=O)OCc1ccccc1` (stereo partly drawn) yielded an AA (Mus musculus [1]) of 0 and an AA (Mus musculus [3]) of 27.

In the case of `NC(=O)CN1CCCC[C@H](NC(=O)CCCc2ccccc2)C1=O`, the AA (Mus musculus [1]) is reported as 0, the AA (Mus musculus [2]) is reported as 0 and the AA (Mus musculus [3]) is reported as 0.

`O=C(NC1CCNC1=O)c1cccc(C(F)(F)F)c1` (stereo not drawn) was tested, and the AA (Mus musculus [1]) was 51, the AA (Mus musculus [2]) was 58 and the AA (Mus musculus [3]) was 0.

For `O=CN[C@H]1CCCCN(CCO)C1=O`, the AA (Mus musculus [1]) was 46, the AA (Mus musculus [2]) was 61 and the AA (Mus musculus [3]) was 7.

Compound `COC(=O)CN1CCCC[C@H](NC=O)C1=O` has an AA (Mus musculus [1]) of 0, an AA (Mus musculus [2]) of 9 and an AA (Mus musculus [3]) of 0.

Compound `O=CNC1CCCCNC1=O` (stereo not drawn) has an AA (Mus musculus [1]) of 71, an AA (Mus musculus [2]) of 55 and an AA (Mus musculus [3]) of 49.

With `COc1cc(C(=O)NC2CCCCNC2=O)cc(OC)c1OC` (stereo not drawn) the AA (Mus musculus [1]) was 31, the AA (Mus musculus [2]) was 42 and the AA (Mus musculus [3]) was 0.

In the case of `O=CNC1CCNC1=O` (stereo not drawn), the AA (Mus musculus [4]) is reported as 53, the AA (Mus musculus [5]) is reported as 9 and the AA (Mus musculus [6]) is reported as 0.

`CC(=O)NC1CCCCNC1=O` (stereo not drawn) showed an AA (Mus musculus [1]) of 7, an AA (Mus musculus [2]) of 14 and an AA (Mus musculus [3]) of 39.

In the case of `N[C@@H]1CCCCNC1=O`, the AA (Mus musculus [4]) is reported as 0, the AA (Mus musculus [5]) is reported as 25 and the AA (Mus musculus [6]) is reported as 44.

For `COc1ccc(C(=O)N2CCCC2=O)cc1` [ANIRACETAM], the AA (Mus musculus [1]) was 29, the AA (Mus musculus [2]) was 0 and the AA (Mus musculus [7]) was 83. The AA (Mus musculus [3]) was 18.

`NC(=O)CN1CC(O)CC1=O` (stereo not drawn) [OXIRACETAM] was tested, and the AA (Mus musculus [1]) was 31, the AA (Mus musculus [2]) was 8 and the AA (Mus musculus [7]) was 57. It also gave an AA (Mus musculus [3]) of 0.

`NC(=O)CN1CCCC1=O` [PIRACETAM] showed an AA (Mus musculus [1]) of 0, an AA (Mus musculus [2]) of 0 and an AA (Mus musculus [7]) of 39.
